Screening results deposited in PubChem BioAssay by Johns Hopkins Ion Channel Center.
TRPC4 PAM = allosteric potentiators of mouse TRPC4 channel | AID 2227 | HEK293 TRPC4beta/mu-opioid, DAMGO EC20, Fluo-4 Ca2+ flux; stronger effect = higher value | actives 0.42% (n = 310,000) | B-score at 10 µM | Q9QUQ5;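 active = B-score of calcium response area above 5 SD of library B-scores, with initial fluorescence ratio within 5 SD of library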;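 also: B-score of integrated fluorescence ratio over time as area under calcium response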
Target sequence (Q9QUQ5 whole entry, looked up): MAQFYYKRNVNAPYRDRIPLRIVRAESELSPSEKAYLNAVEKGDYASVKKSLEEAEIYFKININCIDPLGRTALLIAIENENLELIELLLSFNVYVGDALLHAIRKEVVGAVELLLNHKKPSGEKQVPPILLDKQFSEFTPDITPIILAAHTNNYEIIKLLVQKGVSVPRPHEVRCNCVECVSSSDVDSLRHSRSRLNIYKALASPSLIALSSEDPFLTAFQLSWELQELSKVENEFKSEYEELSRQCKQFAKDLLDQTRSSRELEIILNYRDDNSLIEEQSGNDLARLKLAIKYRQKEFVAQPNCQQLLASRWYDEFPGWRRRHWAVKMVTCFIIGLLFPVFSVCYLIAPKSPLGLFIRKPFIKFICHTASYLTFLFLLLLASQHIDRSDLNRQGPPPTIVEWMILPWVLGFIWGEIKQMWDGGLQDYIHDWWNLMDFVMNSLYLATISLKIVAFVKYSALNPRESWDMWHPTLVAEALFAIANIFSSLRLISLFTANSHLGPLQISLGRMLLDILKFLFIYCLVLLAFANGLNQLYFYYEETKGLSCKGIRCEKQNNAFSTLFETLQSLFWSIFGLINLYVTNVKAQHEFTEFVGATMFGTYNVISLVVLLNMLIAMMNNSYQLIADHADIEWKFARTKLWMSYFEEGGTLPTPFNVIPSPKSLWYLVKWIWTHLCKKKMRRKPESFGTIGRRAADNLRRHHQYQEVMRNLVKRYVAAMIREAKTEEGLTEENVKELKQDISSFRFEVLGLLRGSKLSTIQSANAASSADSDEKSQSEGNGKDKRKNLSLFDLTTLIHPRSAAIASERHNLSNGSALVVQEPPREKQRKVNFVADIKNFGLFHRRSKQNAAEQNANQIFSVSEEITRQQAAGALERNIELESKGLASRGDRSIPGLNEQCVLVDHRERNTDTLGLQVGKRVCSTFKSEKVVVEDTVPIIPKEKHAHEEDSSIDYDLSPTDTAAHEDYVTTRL
TRPC4 act = TRPC4 (mouse) channel activation. Q9QUQ5. B-score at 10 µM. actives 0.49% (n = 310,000). AID 2237. HEK293 TRPC4beta/mu-opioid, Fluo4 calcium fluorescence; stronger effect = higher value;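 active = B-score above 5 SD of library B-scores, and initial fluorescence ratio not above library mean plus 5 SD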;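 also: positive B-score marks a calcium rise read as TRPC4 activation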
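Assay system: HEK293 cells stably co-expressing mouse TRPC4beta and mu-opioid receptor / Timing: Fluo4 dye loading 45 min at room temperature, 110 s recording / Signal: Fluo4 calcium-sensitive dye fluorescence, kinetic, 1 Hz baseline / Read-out: integrated baseline-normalised fluorescence ratio, converted to per-well B score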
TRPC4 block = inhibitors of mouse TRPC4 channel | Q9QUQ5 | HEK293 TRPC4beta/mu-opioid, DAMGO-evoked Fluo4 calcium flux; stronger effect = lower value | B-score at 10 µM | actives 0.39% (n = 300,000);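 active = B-score over 3 SD under the library average, no early fluorescence shift, positive overall ratio signal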
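Assay system: HEK293 cells with stable TRPC4beta plus mu-opioid receptor expression. Dosing: single dose. Measured by: Fluo4 Ca2+ flux fluorescence. Also added: DAMGO in two steps, submaximal then maximal. Read-out: B score from integrated Fluo4 fluorescence ratio.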
TRPC6 act = activators of mouse TRPC6 channel; B-score at 10 µM; actives 0.13% (n = 310,000); HEK293-TRPC6 membrane potential dye fluorescence; stronger effect = higher value; Q61143;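 active = B-score of the integrated fluorescence ratio above library mean plus 3 SD, and starting fluorescence ratio within library mean plus 5 SD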;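 also: higher score means more depolarization so channel activation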
TRPC6 inhibitor = mouse TRPC6 channel inhibition | B-score at 10 µM | actives 1.1% (n = 310,000) | HEK293-TRPC6, membrane potential dye, ACh-evoked depolarization; stronger effect = lower value;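 active = B-score under library mean minus 3 SD, initial fluorescence not abnormally high, positive integrated signal ratio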;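 also: B-score derived from integrated fluorescence ratio over the kinetic read; more negative B-score means stronger inhibition of depolarization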
TRPC4 spec 2 = second check of whether TRPC6 inhibitors also affect mouse TRPC4. shares compounds with TRPC6 inhibitor. HEK293 TRPC4/MOR, membrane potential dye fluorescence; channel activated by saturating DAMGO dose. inhibition, % at 10 µM. actives 42% (n = 920). AID 2776;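 active = compounds whose fluorescence signal differed from control wells by over 3 SD, either direction, in both duplicate plates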
TRPC4 spec = mouse TRPC4 off-target activity of TRPC6 inhibitors; shares compounds with TRPC6 inhibitor; HEK293 TRPC4/mu-opioid, membrane potential fluorescence; activity change, negative = inhibition, % at 10 µM; actives 61% (n = 920); AID 2777;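 active = rise or fall in signal beyond 3 SD of buffer-only wells in both replicate plates, either sign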;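 also: integrated kinetic ratio of fluorescence range over baseline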
HEK293 MPD ctr 2-1 = second check of TRPC6 inhibitor effects in parental HEK293 cells. shares compounds with TRPC6 inhibitor. parental HEK293 membrane potential dye fluorescence; maximal acetylcholine challenge after compound addition. signal change vs control, % at 10 µM. actives 31% (n = 920);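 active = membrane potential signal moving either way by over 3 SD of the maximum-effect control, in both duplicate plates, meaning non-specific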
HEK293 MPD ctr-1 = checks TRPC6 inhibitor effects in parental HEK293 cells. shares compounds with TRPC6 inhibitor. parental HEK293 membrane potential dye fluorescence. membrane potential signal change, % at 10 µM. actives 60% (n = 920);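 active = membrane potential signal shifting up or down by more than 3 SD of buffer-only wells, on both duplicate plates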
HEK293 MPD ctr-2 = counter-screen for TRPC6 modulators: effect in parental HEK293 cells; shares compounds with TRPC6 inhibitor; membrane potential dye fluorescence; membrane potential signal change, % at 10 µM; actives 51% (n = 2,400); AID 488924;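 active = membrane potential signal moves up or down beyond 5 SD from buffer-only wells, on both duplicate plates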
HEK293 MPD ctr 2-2 = second check of TRPC6 modulator effects in parental HEK293 cells | shares compounds with TRPC6 inhibitor | membrane potential dye fluorescence; after compound, maximal acetylcholine stimulation | inhibition, % at 10 µM | actives 14% (n = 2,400) | AID 488926;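 active = membrane potential signal drops by more than 5 SD from the mean control signal, in both duplicate plates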;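 also: plate controls were acetylcholine ECmax control wells for no effect and buffer only wells for full effect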
TRPC4 ctr mod = mouse TRPC4 off-target activity of TRPC6 modulators. HEK293 TRPC4/mu-opioid, membrane potential fluorescence. percent change from control (negative = decrease, positive = increase), % at 10 µM. actives 69% (n = 2,400). shares compounds with TRPC6 inhibitor. AID 488927;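 active = membrane potential signal moved up or down beyond 5 SD of buffer control wells, in both duplicate plates, actives on both sides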;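 also: plate controls were assay buffer wells for no effect and DAMGO maximal-effect wells for full effect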
TRPC4 ctr inh 2 = mouse TRPC4 off-target activity of TRPC6 modulators, second screen | actives 55% (n = 2,400) | inhibition, % at 10 µM | shares compounds with TRPC6 inhibitor | AID 488928 | HEK293 TRPC4/mu-opioid, membrane potential dye fluorescence; stimulated with maximal-effect DAMGO;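 active = drop in membrane potential signal beyond 5 SD of the control wells in both duplicate plates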;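 also: TRPC4 counter screen for TRPC6 hits run under conditions tuned for TRPC6 not TRPC4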
TRPC6 block conf = mouse TRPC6 inhibitor confirmation | inhibition, % at 10 µM | AID 488960 | actives 43% (n = 3,300) | HEK293-TRPC6, membrane potential dye, ACh-evoked depolarization | shares compounds with TRPC6 inhibitor;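 active = fluorescence ratio falls more than 5 SD below the full-stimulation control mean, in both duplicate runs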;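 also: integrated fluorescence ratio of peak minus minimum over baseline after agonist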
TRPC6 act confirm = confirmation of mouse TRPC6 activators | HEK293-TRPC6 membrane potential dye fluorescence, FDSS | shares compounds with TRPC6 inhibitor | actives 11% (n = 2,800) | AID 488961 | activation, % at 10 µM;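 active = ratio signal rise beyond 5 SD above unstimulated control wells' mean, seen in both duplicate runs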;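 also: plate controls were buffer EC0 wells for no effect and acetylcholine ECmax response for full effect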
* hit, by the source's call. Shown are actives, neighbours in structure and some others; about 2.3% of the full set was active somewhere.

C(=N\Nc1nc(Nc2ccccc2)nc(N2CCOCC2)n1)/c1c[nH]c2ccccc12 was read as TRPC4 PAM 11*, TRPC4 act inactive, TRPC4 block inactive, TRPC6 act inactive, TRPC6 inhibitor -6.08*, HEK293 MPD ctr-2 inactive, HEK293 MPD ctr 2-2 inactive, TRPC4 ctr mod -20.0%*, TRPC4 ctr inh 2 49.0%*, TRPC6 block conf 47.5%* and TRPC6 act confirm inactive.
Screening CSC1=N/C(=C\c2ccc(Cl)cc2)C(=O)N1N(C)C returned TRPC4 PAM inactive, TRPC4 act inactive, TRPC4 block inactive, TRPC6 act inactive and TRPC6 inhibitor inactive.
For S=C1N(c2ccccc2)C(c2ccc(Br)cc2)N2CCCN12 (centres undefined) the results were TRPC4 PAM inactive, TRPC4 act inactive, TRPC4 block inactive, TRPC6 act inactive, TRPC6 inhibitor -9.99*, TRPC4 spec 2 inactive, TRPC4 spec inactive, HEK293 MPD ctr 2-1 17.5%*, HEK293 MPD ctr-1 inactive, TRPC6 block conf 68.4%* and TRPC6 act confirm inactive.
Screening CC1=Nc2ccc(C)c3nc(C)cc(c23)N1c1ccc(C)cc1 returned TRPC4 PAM inactive, TRPC4 act inactive, TRPC4 block inactive, TRPC6 act inactive, TRPC6 inhibitor -13.3*, HEK293 MPD ctr-2 -157.0%*, HEK293 MPD ctr 2-2 88.5%*, TRPC4 ctr mod -33.0%*, TRPC4 ctr inh 2 82.5%*, TRPC6 block conf 87.0%* and TRPC6 act confirm inactive.
CCCCn1c(CN2CCN(c3cccc(Cl)c3)CC2)nc2c1c(=O)n(C)c(=O)n2C was read as TRPC4 PAM inactive, TRPC4 act inactive, TRPC4 block inactive, TRPC6 act inactive and TRPC6 inhibitor inactive.
COc1ccc([C@@H]2[C@@H](C(=O)C(C)(C)C)N3N=Cc4ccccc4[C@@H]3C23C(=O)OC(C)(C)OC3=O)cc1OC was read as TRPC4 PAM inactive, TRPC4 act inactive, TRPC4 block inactive, TRPC6 act inactive and TRPC6 inhibitor inactive.
`O=c1[nH]c2ccc(S(=O)(=O)N3CCN(c4ccccc4F)CC3)cc2s1` gave TRPC4 PAM inactive, TRPC4 act inactive, TRPC4 block inactive, TRPC6 act inactive, TRPC6 inhibitor -7.99*, TRPC4 spec 2 inactive, TRPC4 spec 0.3%*, HEK293 MPD ctr 2-1 225.5%*, HEK293 MPD ctr-1 inactive, TRPC6 block conf inactive and TRPC6 act confirm inactive.
Screening CCOc1ccc(CCNC(=O)COC(=O)c2nccnc2N)cc1OCC returned TRPC4 PAM inactive, TRPC4 act inactive, TRPC4 block inactive, TRPC6 act inactive and TRPC6 inhibitor inactive.
`CCOc1ccc(N2C(=O)C3=C(C(c4ccc(Cl)cc4)=NCCN3)C2c2cccnc2)cc1` (centres undefined) gave TRPC4 PAM inactive, TRPC4 act inactive, TRPC4 block inactive, TRPC6 act inactive and TRPC6 inhibitor inactive.
`CN(C)c1ccc(/C=C2\SC(N3CCCCC3)=NC2=O)cc1` gave TRPC4 PAM inactive, TRPC4 act inactive, TRPC4 block inactive, TRPC6 act inactive, TRPC6 inhibitor -5.34*, HEK293 MPD ctr-2 396.0%*, HEK293 MPD ctr 2-2 inactive, TRPC4 ctr mod 34.0%*, TRPC4 ctr inh 2 inactive and TRPC6 block conf inactive.
Cc1cccc(NC(=O)CN(C)S(=O)(=O)c2cccc3nsnc23)c1C was read as TRPC4 PAM inactive, TRPC4 act inactive, TRPC4 block inactive, TRPC6 act inactive, TRPC6 inhibitor -5.52*, HEK293 MPD ctr-2 inactive, HEK293 MPD ctr 2-2 inactive, TRPC4 ctr mod 16.0%*, TRPC4 ctr inh 2 28.5%*, TRPC6 block conf inactive and TRPC6 act confirm inactive.
For OCCN(CC#CCC(O)(c1ccccc1)C1CCCC1)CCO (centres undefined) the results were TRPC4 PAM inactive, TRPC4 act inactive, TRPC4 block inactive, TRPC6 act inactive and TRPC6 inhibitor inactive.
COc1ccc(C(C)n2c(C)c3c(C)nnc(C)c3c2C)cc1 (centres undefined) was read as TRPC4 PAM inactive, TRPC4 act inactive, TRPC4 block inactive, TRPC6 act inactive, TRPC6 inhibitor -8.12*, HEK293 MPD ctr-2 -219.5%*, HEK293 MPD ctr 2-2 inactive, TRPC4 ctr mod -30.0%*, TRPC4 ctr inh 2 65.0%*, TRPC6 block conf inactive and TRPC6 act confirm inactive.
Screening C=CCn1c(SCCOC)nc2c1c(=O)[nH]c(=O)n2C returned TRPC4 PAM inactive, TRPC4 act inactive, TRPC4 block inactive, TRPC6 act inactive and TRPC6 inhibitor inactive.
For O=C(Nc1ccncc1)c1ccc(N2CCCC2=O)cc1 the results were TRPC4 PAM inactive, TRPC4 act inactive, TRPC4 block inactive, TRPC6 act inactive, TRPC6 inhibitor -7.07*, HEK293 MPD ctr-2 -237.5%*, HEK293 MPD ctr 2-2 inactive, TRPC4 ctr mod -42.5%*, TRPC4 ctr inh 2 34.5%*, TRPC6 block conf inactive and TRPC6 act confirm inactive.
